# Columns and labels:
# [1] = tested on: Listeria monocytogenes; test: Antibacterial activity against Listeria monocytogenes NCTC 7973 at […] degC measured after 24 hr by microdilution method; format: functional; details: NCTC 7973, 24 h
# Method in brief: (§1)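 Bacteria suspended in sterile saline at 1.0×10⁵ CFU/ml and added at 1.0×10⁴ CFU per well to LB broth with compound (1 mg/ml) in 96-well plates. Incubated 24 h at […] °C. MIC was the lowest concentration without visible growth under a binocular microscope. OD 655 nm was read against a blank and a positive control.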
# [2] = tested on: Bacillus cereus; test: Antibacterial activity against clinical isolate Bacillus cereus at […] degC measured after 24 hr by microdilution method; format: functional; method in brief: as §1
# [3] = tested on: Salmonella typhimurium; test: Antibacterial activity against Salmonella enterica subsp. enterica serovar Typhimurium ATCC 13311 at […] degC measured after 24 hr by microdilution method; format: functional; details: ATCC 13311, 24 h; method in brief: as §1
# [4] = tested on: Trichoderma viride; test: Antifungal activity against Hypocrea rufa IAM 5061 at 28 degC measured after 72 hr by microdilution method; format: functional; details: IAM 5061, 72 h
# Method in brief: (§2)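 Fungi were kept on malt agar at 4 °C. Spores were washed off with sterile 0.85% saline containing 0.1% Tween 80 and adjusted to about 1.0×10⁵ per well. Compounds were dissolved in DMSO (1 mg/ml stock) and serially diluted in malt broth with inoculum in 96-well plates, 72 h at 28 °C, for MIC. MFC came from subculture into fresh broth for a further 72 h at 28 °C.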
# [5] = tested on: Salmonella typhimurium; test: Antibacterial activity against Salmonella enterica subsp. enterica serovar TyphimuriumATCC 13311 at […] degC measured after 72 hr by microdilution method; format: functional, Salmonella enterica subsp. enterica serovar Typhimurium; details: ATCC 13311, 72 h
# Method in brief: (§3)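 Bactericidal endpoint: after the 24 h broth microdilution (1.0×10⁴ CFU per well, LB broth, […] °C), wells were serially subcultured into plates of fresh broth and incubated a further 72 h. MBC was the lowest concentration with no visible growth, taken as 99.5% killing of the original inoculum.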
# [6] = tested on: Penicillium ochrochloron; test: Antifungal activity against Penicillium ochrochloron ATCC 9112 at 28 degC measured after 72 hr by microdilution method; format: functional; details: ATCC 9112, 72 h; method in brief: as §2
# [7] = tested on: Escherichia coli; test: Antibacterial activity against Escherichia coli ATCC 35210 at […] degC measured after 24 hr by microdilution method; format: functional; details: ATCC 35210, 24 h; method in brief: as §1
# [8] = tested on: Aspergillus flavus; test: Antifungal activity against Aspergillus flavus ATCC 9643 at 28 degC measured after 72 hr by microdilution method; format: functional; details: ATCC 9643, 72 h; method in brief: as §2
# [9] = tested on: Staphylococcus aureus; test: Antibacterial activity against Staphylococcus aureus ATCC 6538 at […] degC measured after 24 hr by microdilution method; format: functional; details: ATCC 6538, 24 h; method in brief: as §1
# [10] = tested on: Aspergillus versicolor; test: Antifungal activity against Aspergillus versicolor ATCC 11730 at 28 degC measured after 72 hr by microdilution method; format: functional; details: ATCC 11730, 72 h; method in brief: as §2
# [11] = tested on: Staphylococcus aureus; test: Antibacterial activity against Staphylococcus aureus ATCC 6538 at […] degC measured after 72 hr by microdilution method; format: functional; details: ATCC 6538, 72 h; method in brief: as §3
# [12] = tested on: Listeria monocytogenes; test: Antibacterial activity against Listeria monocytogenes NCTC 7973 at […] degC measured after 72 hr by microdilution method; format: functional; details: NCTC 7973, 72 h; method in brief: as §3
# [13] = tested on: Aspergillus fumigatus; test: Antifungal activity against plant isolate Aspergillus fumigatus at 28 degC measured after 72 hr by microdilution method; format: functional; method in brief: as §2
# [14] = tested on: Fulvia fulva; test: Antifungal activity against Passalora fulva TK5318 at 28 degC measured after 72 hr by microdilution method; format: functional; details: TK5318, 72 h; method in brief: as §2
# [15] = tested on: Micrococcus flavus; test: Antibacterial activity against Micrococcus flavus ATCC 10240 at […] degC measured after 24 hr by microdilution method; format: functional; details: ATCC 10240, 24 h; method in brief: as §1
# [16] = tested on: Pseudomonas aeruginosa; test: Antibacterial activity against Pseudomonas aeruginosa ATCC 27853 at […] degC measured after 24 hr by microdilution method; format: functional; details: ATCC 27853, 24 h; method in brief: as §1
# [17] = tested on: Micrococcus flavus; test: Antibacterial activity against Micrococcus flavus ATCC 10240 at […] degC measured after 72 hr by microdilution method; format: functional; details: ATCC 10240, 72 h; method in brief: as §3
# [18] = tested on: Bacillus cereus; test: Antibacterial activity against clinical isolate Bacillus cereus at […] degC measured after 72 hr by microdilution method; format: functional; method in brief: as §3
# [19] = tested on: Pseudomonas aeruginosa; test: Antibacterial activity against Pseudomonas aeruginosa ATCC 27853 at […] degC measured after 72 hr by microdilution method; format: functional; details: ATCC 27853, 72 h; method in brief: as §3
# [20] = tested on: Talaromyces funiculosus; test: Antifungal activity against Talaromyces funiculosus ATCC 36839 at 28 degC measured after 72 hr by microdilution method; format: functional; details: ATCC 36839, 72 h; method in brief: as §2
# [21] = tested on: Proteus mirabilis; test: Antibacterial activity against Proteus mirabilis at […] degC measured after 24 hr by microdilution method; format: functional; method in brief: as §1
# [22] = tested on: Proteus mirabilis; test: Antibacterial activity against Proteus mirabilis at […] degC measured after 72 hr by microdilution method; format: functional; method in brief: as §3
# [23] = tested on: Escherichia coli; test: Antibacterial activity against Escherichia coli ATCC 35210 at […] degC measured after 72 hr by microdilution method; format: functional; details: ATCC 35210, 72 h; method in brief: as §3
# [24] = tested on: Aspergillus niger; test: Antifungal activity against Aspergillus niger ATCC 6275 at 28 degC measured after 72 hr by microdilution method; format: functional; details: ATCC 6275, 72 h; method in brief: as §2
MIC [1] [µM],MIC [2] [µM],MIC [3] [µM],MIC [4] [µM],MIC [6] [µM],MIC [7] [µM],MIC [8] [µM],MIC [9] [µM],MIC [10] [µM],MIC [14] [µM],SMILES,MFC [4] [µM],MBC [5] [µM],MFC [6] [µM],MFC [8] [µM],MFC [10] [µM],MBC [11] [µM],MBC [12] [µM],MFC [13] [µM],MIC [13] [µM],MFC [14] [µM],further results
18.9,9.5,9.5,9.5,18.9,18.9,18.9,9.5,18.9,18.9,COc1cc(Cc2nnc(Nc3ccc(C(F)(F)F)cc3)s2)c(S(=O)(=O)N2CCCC2)cc1OC,18.9,18.9,37.8,37.8,37.8,18.9,18.9,37.8,18.9,75.6,MIC [15]: 18.9 µM; MIC [16]: 9.5 µM; MBC [17]: 37.8 µM; MBC [18]: 18.9 µM; MBC [19]: 18.9 µM; MFC [20]: 37.8 µM; MIC [20]: 18.9 µM; MIC [21]: 18.9 µM; MBC [22]: 37.8 µM; MBC [23]: 37.8 µM; MFC [24]: 37.8 µM; MIC [24]: 18.9 µM
39.4,9.8,9.8,9.8,19.7,19.7,9.8,19.7,9.8,9.8,COc1cc(Cc2nnc(Nc3ccc(Cl)cc3)s2)c(S(=O)(=O)N2CCCCC2)cc1OC,19.7,19.7,39.4,19.7,19.7,39.4,78.8,39.4,19.7,19.7,MIC [15]: 19.7 µM; MIC [16]: 9.8 µM; MBC [17]: 39.4 µM; MBC [18]: 19.7 µM; MBC [19]: 19.7 µM; MFC [20]: 39.4 µM; MIC [20]: 19.7 µM; MIC [21]: 19.7 µM; MBC [22]: 78.7 µM; MBC [23]: 39.4 µM; MFC [24]: 39.4 µM; MIC [24]: 19.7 µM
19.3,19.3,9.7,9.7,19.3,19.3,19.3,38.6,19.3,9.7,COc1cc(Cc2nnc(Nc3ccc([N+](=O)[O-])cc3)s2)c(S(=O)(=O)N2CCCCC2)cc1OC,19.3,19.3,38.6,38.6,38.6,77.2,77.2,38.6,19.3,19.3,MIC [15]: 19.3 µM; MIC [16]: 9.7 µM; MBC [17]: 38.6 µM; MBC [18]: 38.6 µM; MBC [19]: 19.3 µM; MFC [20]: 38.6 µM; MIC [20]: 19.3 µM; MIC [21]: 38.6 µM; MBC [22]: 77.2 µM; MBC [23]: 38.6 µM; MFC [24]: 38.6 µM; MIC [24]: 19.3 µM
18.4,9.2,9.2,9.2,18.4,18.4,18.4,18.4,9.2,9.2,COc1cc(Cc2nnc(Nc3ccc(C(F)(F)F)cc3)s2)c(S(=O)(=O)N2CCCCC2)cc1OC,18.4,18.4,36.8,36.8,18.4,36.8,73.6,36.8,9.2,18.4,MIC [15]: 9.2 µM; MIC [16]: 9.2 µM; MBC [17]: 18.4 µM; MBC [18]: 18.4 µM; MBC [19]: 18.4 µM; MFC [20]: 18.4 µM; MIC [20]: 9.2 µM; MIC [21]: 36.8 µM; MBC [22]: 73.6 µM; MBC [23]: 36.8 µM; MFC [24]: 36.8 µM; MIC [24]: 18.4 µM
19.1,19.1,9.6,9.6,19.1,19.1,19.1,38.2,38.2,9.6,COc1cc(Cc2nnc(Nc3ccc(Cl)cc3)s2)c(S(=O)(=O)N2CCN(C)CC2)cc1OC,19.1,38.2,38.2,38.2,38.2,76.4,76.4,38.2,9.6,19.1,MIC [15]: 9.6 µM; MIC [16]: 19.1 µM; MBC [17]: 19.1 µM; MBC [18]: 38.2 µM; MBC [19]: 76.4 µM; MFC [20]: 38.2 µM; MIC [20]: 19.1 µM; MIC [21]: 38.2 µM; MBC [22]: 76.4 µM; MBC [23]: 76.4 µM; MFC [24]: 38.2 µM; MIC [24]: 19.1 µM
